Data reported in publication PMC9291822 (British Journal of Clinical Pharmacology, 2021).
“And” between values parts separate entries of the source, which are not always exact repeats. Identical values can stand only once. “Also recorded” adds a separate entry of the source. Like-named read-outs stand apart in the source and are kept apart here.

Tests used:
[1] = repeated administration of 400-mg BID tablets; cited from earlier work
plasma protein = conditions: cited from earlier work
[2] = healthy participants, cited from earlier work
human plasma proteins = assay: Plasma protein binding by ultrafiltration, 3 h postdose samples; type: in vitro ADME
MET = MET inhibitor; cited from earlier work
[3] = Safety assessments and adverse events after single-dose capmatinib; type: in vivo, human; conditions: for AEs, any primary system organ class: regardless of study drug relationship
Method in brief: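 Single oral 200 mg dose; participants confined from day −1 to day 4. Haematology, chemistry, coagulation and urinalysis at screening, baseline, days 1–2 and end of treatment; vital signs on days 1–3. Triplicate 12-lead ECGs. AEs/SAEs recorded with severity and relatedness, graded per CTCAE v4.03. Phone follow-up at 30 days post-dose.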

[4] = type: in vivo, human
Method in brief: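 Adults aged 18–75 with hepatic impairment (Child–Pugh A/B/C, also reclassified by NCI Organ Dysfunction Working Group criteria) or normal function, matched on age, weight and sex. Overnight fast (≥10 h), single oral 200 mg (2 × 100 mg tablets), fasting ≥4 h post-dose. Plasma sampled predose to 72 h; parent and metabolite measured by validated LC-MS/MS (LLOQ ~1.00 ng/mL). Noncompartmental analysis; GM ratios vs normal with 90% CIs.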

[5] = single oral dose 200 mg, mild, Child–Pugh A (n = 6)
[6] = single oral dose 200 mg, moderate, Child–Pugh B (n = 8)
[7] = single oral dose 200 mg, normal (n = 9)
[8] = single oral dose 200 mg, severe, Child–Pugh C (n = 6)

## CNC(=O)c1ccc(-c2cnc3ncc(Cc4ccc5ncccc5c4)n3n2)cc1F [capmatinib]
[1]
  steady state GM accumulation ratio: 1.4
Plasma protein
  bound to plasma protein: 96%
[2]; single dose of 600 mg, tablet formulation
  tolerability: tolerated
[2]; tablets, single dose of 200–600 mg
  PK dose linearity: linear
Human plasma proteins; 3 hours postdose samples, across all participants
  bound to human plasma proteins: 96.7%
Human plasma proteins; severe group
  GM unbound fraction higher vs. normal group: ~ 44.8%
MET
  IC50: 0.6 nM
[3]; all participants (N = 31)
  AEs, any primary system organ class, maximum Grade 1: 5 (16.1) n (%)
  AEs, any primary system organ class, maximum Grade 2: 1 (3.2) n (%)
  Diarrhoea: 1 (3.2) n (%)
  Dizziness: 1 (3.2) n (%)
  Ear and labyrinth disorders: 1 (3.2) n (%)
  Flatulence: 1 (3.2) n (%)
  Gastrointestinal disorders: 3 (9.7) n (%)
  General disorders and administration site conditions: 1 (3.2) n (%)
  Headache: 2 (6.5) n (%)
  Hypoglycaemia: 1 (3.2) n (%)
  Medical device site dermatitis: 1 (3.2) n (%)
  Metabolism and nutrition disorders: 1 (3.2) n (%)
  Nausea: 2 (6.5) n (%)
  Nervous system disorders: 2 (6.5) n (%)
  Vertigo: 1 (3.2) n (%)
  participants with AEs suspected to be capmatinib related: 9.7%
  severity of AEs suspected to be capmatinib related: grade 1
  AEs, any primary system organ class: 6 n (%) and 6 (19.4) n (%)
[3]; during study treatment and 30-day follow-up
  deaths and SAEs: No deaths and SAEs
[3]; mild (n = 7)
  AEs, any primary system organ class, maximum Grade 1: 2 (28.6) n (%)
  AEs, any primary system organ class, maximum Grade 2: 1 (14.3) n (%)
  Diarrhoea: 0 n (%)
  Dizziness: 0 n (%)
  Ear and labyrinth disorders: 1 (14.3) n (%)
  Flatulence: 0 n (%)
  Gastrointestinal disorders: 0 n (%)
  General disorders and administration site conditions: 1 (14.3) n (%)
  Headache: 1 (14.3) n (%)
  Hypoglycaemia: 1 (14.3) n (%)
  Medical device site dermatitis: 1 (14.3) n (%)
  Metabolism and nutrition disorders: 1 (14.3) n (%)
  Nausea: 0 n (%)
  Nervous system disorders: 1 (14.3) n (%)
  Vertigo: 1 (14.3) n (%)
  AEs, any primary system organ class: 3 (42.9) n (%)
[3]; moderate (n = 8)
  AEs, any primary system organ class, maximum Grade 1: 2 (25.0) n (%)
  AEs, any primary system organ class, maximum Grade 2: 0 n (%)
  Diarrhoea: 0 n (%)
  Dizziness: 1 (12.5) n (%)
  Ear and labyrinth disorders: 0 n (%)
  Flatulence: 0 n (%)
  Gastrointestinal disorders: 2 (25.0) n (%)
  General disorders and administration site conditions: 0 n (%)
  Headache: 1 (12.5) n (%)
  Hypoglycaemia: 0 n (%)
  Medical device site dermatitis: 0 n (%)
  Metabolism and nutrition disorders: 0 n (%)
  Nausea: 2 (25.0) n (%)
  Nervous system disorders: 1 (12.5) n (%)
  Vertigo: 0 n (%)
  AEs, any primary system organ class: 2 (25.0) n (%)
[3]; normal (n = 10)
  AEs, any primary system organ class, maximum Grade 1: 0 n (%)
  AEs, any primary system organ class, maximum Grade 2: 0 n (%)
  Diarrhoea: 0 n (%)
  Dizziness: 0 n (%)
  Ear and labyrinth disorders: 0 n (%)
  Flatulence: 0 n (%)
  Gastrointestinal disorders: 0 n (%)
  General disorders and administration site conditions: 0 n (%)
  Headache: 0 n (%)
  Hypoglycaemia: 0 n (%)
  Medical device site dermatitis: 0 n (%)
  Metabolism and nutrition disorders: 0 n (%)
  Nausea: 0 n (%)
  Nervous system disorders: 0 n (%)
  Vertigo: 0 n (%)
  AEs, any primary system organ class: 0 n (%)
[3]; severe (n = 6)
  AEs, any primary system organ class: 1 (16.7) n (%)
  AEs, any primary system organ class, maximum Grade 1: 1 (16.7) n (%)
  AEs, any primary system organ class, maximum Grade 2: 0 n (%)
  Diarrhoea: 1 (16.7) n (%)
  Dizziness: 0 n (%)
  Ear and labyrinth disorders: 0 n (%)
  Flatulence: 1 (16.7) n (%)
  Gastrointestinal disorders: 1 (16.7) n (%)
  General disorders and administration site conditions: 0 n (%)
  Headache: 0 n (%)
  Hypoglycaemia: 0 n (%)
  Medical device site dermatitis: 0 n (%)
  Metabolism and nutrition disorders: 0 n (%)
  Nausea: 0 n (%)
  Nervous system disorders: 0 n (%)
  Vertigo: 0 n (%)
[3]; single dose, mild, moderate, severe hepatic impairment and normal hepatic function
  tolerability: well tolerated
[3]; single oral dose 200 mg
  changes in chemistry parameters, QTcF or other ECG parameters: No clinically relevant changes
  changes in haematological parameters: Minimal changes
[4]; NCI classification, both mild and moderate groups
  increase in GM AUCinf, AUClast and Cmax vs. normal group: 26–46%
[4]; NCI classification, mild group
  increase in GM AUCinf vs. normal group: 26%
  increase in GM AUClast vs. normal group: 27%
  increase in GM Cmax vs. normal group: 35%
[4]; NCI classification, moderate group
  increase in GM Cmax vs. normal group: 46%
[4]; human, plasma, po, 200 mg, AUCinf, GM, single oral dose 200 mg, normal (n = 9)
  AUC(0-inf): 6240 ng·h/mL
[4]; human, plasma, po, 200 mg, AUClast, GM, single oral dose 200 mg, normal (n = 9)
  AUC(0-t): 6190 ng·h/mL
[4]; human, plasma, po, 200 mg, Cmax, GM, single oral dose 200 mg, normal (n = 9)
  Cmax: 1740 ng/mL
[4]; human, plasma, po, 200 mg, Vz/F, GM, single oral dose 200 mg, normal (n = 9)
  Vd/F: 483 L
[4]; human, plasma, po, 200 mg, t½, GM, single oral dose 200 mg, normal (n = 9)
  half-life: 10.4 h
[4]; mild and moderate groups, end of stage 1
  GM exposures vs. normal group, interim PK analysis: < 3 fold
[4]; mild group
  GM Vz/F lower vs. normal group: 32.9%
  GM t½ shorter vs. normal group: 48.4%
  decrease in GM AUCinf vs. normal group: 23.3%
  decrease in GM Cmax vs. normal group: 27.6%
  increase in GM CL/F vs. normal group: 30.6%
[4]; mild group, unbound
  decrease in GM AUCinf,u vs. normal group: 19.3%
  decrease in GM AUClast,u vs. normal group: 19.6%
  decrease in GM Cmax,u vs. normal group: 23.9%
[4]; moderate group
  GM Vz/F lower vs. normal group: 39.5%
  GM t½ shorter vs. normal group: 44.5%
  decrease in GM AUCinf vs. normal group: 8.6%
  decrease in GM Cmax vs. normal group: 17.2%
  increase in GM CL/F vs. normal group: 9.7%
[4]; moderate group, unbound
  GM Cmax,u, AUClast,u and AUCinf,u vs. normal group: similar
[4]; severe group
  GM Vz/F lower vs. normal group: 53.0%
  GM t½ shorter vs. normal group: 41.5%
  change in GM Cmax vs. normal group: remained unchanged; also recorded: remained similar
  decrease in GM CL/F vs. normal group: 19.1%
  increase in GM AUCinf vs. normal group: 24%
[4]; severe group, unbound
  increase in GM AUCinf,u vs. normal group: 78%
  increase in GM AUClast,u vs. normal group: 78%
  increase in GM Cmax,u vs. normal group: 46%
[4]; [5]
  CL/F, GM: 41.8 L/h
  CL/F, mean (SD): 42.6 (9.23) L/h
[4]; [6]
  CL/F, GM: 35.1 L/h
  CL/F, mean (SD): 36.6 (11.4) L/h
[4]; [7]
  CL/F, GM: 32.0 L/h
  CL/F, mean (SD): 36.1 (19.1) L/h
[4]; [8]
  CL/F, GM: 25.9 L/h
  CL/F, mean (SD): 28.2 (11.7) L/h
